ChEMBL document CHEMBL5344427, “Small Molecule Ligands of the BET-like Bromodomain, SmBRD3, Affect Schistosoma mansoni Survival, Oviposition, and Development” (J Med Chem, 2023)
Active and inactive are the calls of the source. No cut-off for these calls is given here.

Assays:
Schistosoma mansoni [1] = test: Binding affinity to Schistosoma mansoni BRD3 BD 2 by ITC analysis
Schistosoma mansoni [2] = test: Binding affinity to Schistosoma mansoni BRD3 BD 1 assessed as thermal stability at 50 uM by DSF analysis
Schistosoma mansoni [3] = test: Antiparasitic activity against Schistosoma mansoni adult worms assessed as lethality at 20 uM incubated for 72 hrs; format: functional, organism-based
Schistosoma mansoni [4] = test: Binding affinity to Schistosoma mansoni BRD3 BD 2 assessed as thermal stability at 50 uM by DSF analysis
Outline: (§1)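 Differential scanning fluorimetry on recombinant SmBRD3(1,2) tandem construct or SmBRD3(2) single domain, compounds at 50 μM; ΔTm as mean of n = 3 with SD.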

Schistosoma mansoni [5] = test: Binding affinity to Schistosoma mansoni BRD3 BD 1 and 2 assessed as thermal stability at 50 uM by DSF analysis; outline: as §1
[6] = Binding affinity to Schistosoma mansoni BRD3 BD 2 assessed as dissociation constant by ITC analysis
Schistosoma mansoni [7] = test: Antiparasitic activity against Schistosoma mansoni assessed as effect on schistosomula phenotype incubated for 72 hrs by high content imaging analysis; format: functional, organism-based
Outline: (§2)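 Schistosomula from mechanically transformed cercariae, 120/well, dosed from 10 mM DMSO stock at 20 and 10 μM final in duplicate (0.625% DMSO), ≥4 independent screens (Z′ >0.35). Auranofin 10 μM positive and DMSO negative controls. Phenotype and motility read by high content imaging after 72 h.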

Schistosoma mansoni [8] = test: Antiparasitic activity against Schistosoma mansoni assessed as effect on schistosomula motility incubated for 72 hrs by high content imaging analysis; format: functional, organism-based; outline: as §2
Schistosoma mansoni [9] = test: Antiparasitic activity against Schistosoma mansoni assessed as inhibition of miracidia to sporocyst transformation at 0.5 to 25 uM incubated for 48 hrs by enumeration method; format: functional, organism-based; settings: dose 0.5-25 µM
Outline: (§3)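 Miracidia hatched from eggs, washed in Chernin's balanced salt solution, 15–25 per well. Exposed to 0.5, 2.0, 5.0, 10 and 25 μM final in 1% DMSO, 48 h at 26 °C in the dark. Dead, partially and fully transformed parasites counted as % of population. Three independent experiments, two technical replicates each; CBSS/1% DMSO negative control.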

[10] = (§4) Prodrug conversion in Schistosoma mansoni adult worms assessed as 3-(3,5-dimethylisoxazol-4-yl)-5-(hydroxy(phenyl)methyl)phenol metabolite formation at 20 uM incubated for 24 hrs followed by compound washout thrice and subsequent addition of fresh medium without compound by LC-MS analysis; format: ADME
Schistosoma mansoni [11] = test: Antiparasitic activity against Schistosoma mansoni assessed as effect on schistosomula motility at 10 to 20 uM incubated for 72 hrs by high content imaging analysis; format: functional, organism-based; settings: dose 10-20 µM; outline: as §2
Schistosoma mansoni [12] = test: Antiparasitic activity against Schistosoma mansoni assessed as effect on schistosomula phenotype at 10 to 20 uM incubated for 72 hrs by high content imaging analysis; format: functional, organism-based; settings: dose 10-20 µM; outline: as §2
[13] = Prodrug conversion in Schistosoma mansoni adult worms assessed as ester hydrolysis in media at 20 uM incubated for 24 hrs followed by compound washout thrice and subsequent addition of fresh medium without compound by LC-MS analysis; format: ADME
[14] = Drug uptake in Schistosoma mansoni adult worms at 20 uM incubated for 24 hrs followed by compound washout thrice and subsequent addition of fresh medium without compound by LC-MS analysis; format: ADME
Outline: (§5)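 Adult worms exposed to 20 μM compound for 24 h, medium exchanged three times, worms then lysed; parent and acid levels in lysate quantified by LCMS.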

Schistosoma mansoni [15] = test: Antiparasitic activity against Schistosoma mansoni assessed as inhibition of miracidia to sporocyst transformation incubated for 48 hrs by enumeration method; format: functional, organism-based; settings: dose 0.5-25 µM; outline: as §3
[16] = as §4, with “4-{(2S,4R)-1-acetyl-2-methyl-4-[(quinolin-6-yl)amino]-1,2,3,4-tetrahydroquinolin-6-yl}benzoic acid” for “3-(3,5-dimethylisoxazol-4-yl)-5-(hydroxy(phenyl)methyl)phenol”; format: ADME; outline: as §5
[17] = Binding affinity to Schistosoma mansoni BRD3 BD 1 and 2 assessed as dissociation constant by ITC analysis
Schistosoma mansoni [18] = test: Antiparasitic activity against Schistosoma mansoni adult worms assessed as reduction in worm pairing at 20 uM incubated for 72 hrs by imaging analysis; format: functional, organism-based
Outline: (§6)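 Adult worm pairs perfused from TO mice infected percutaneously 7 weeks earlier with 180 cercariae; 1 pair/well in duplicate, dosed at 20 μM in 0.2% DMSO for 72 h. Motility scored by digital image processing (WormassayGP2); in vitro laid eggs counted and pairing noted. DMSO negative and praziquantel positive controls; n = 2 independent screens, 2 technical replicates each.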

Schistosoma mansoni [19] = test: Antiparasitic activity against Schistosoma mansoni adult worms assessed as reduction in oviposition at 20 uM incubated for 72 hrs by imaging analysis; format: functional, organism-based; outline: as §6
Schistosoma mansoni [20] = test: Antiparasitic activity against Schistosoma mansoni adult worms assessed as effect on worm motility at 20 uM incubated for 72 hrs by imaging analysis; format: functional, organism-based; outline: as §6

## Cc1noc(C)c1-c1cc(O)cc(C(O)c2ccccc2)c1 (centres undefined)
Schistosoma mansoni [1]
  Activity: inactive
Schistosoma mansoni [2]
  Activity: Active
Schistosoma mansoni [3]
  Activity: inactive
Schistosoma mansoni [4]
  Activity: inactive
Schistosoma mansoni [5]
  Activity: Active

## CC(=O)N1c2ccc(-c3ccc(C(=O)O)cc3)cc2[C@H](Nc2ccc3[nH]ccc3c2)C[C@@H]1C
[6]
  pKd: 6.2
Schistosoma mansoni [7]
  EC50: 2970 nM
Schistosoma mansoni [3]
  Activity: inactive
Schistosoma mansoni [8]
  EC50: 1.81 µM

## CC(=O)N1c2ccc(-c3ccc(C(=O)O)cc3)cc2[C@H](Nc2ccc3ccoc3c2)C[C@@H]1C
[6]
  pKd: 5.9
Schistosoma mansoni [7]
  EC50: 2430 nM
Schistosoma mansoni [3]
  Activity: inactive
Schistosoma mansoni [8]
  EC50: 3.92 µM

## CCOC(=O)c1ccc(-c2ccc3c(c2)[C@H](Nc2ccc4sccc4c2)C[C@H](C)N3C(C)=O)cc1
Schistosoma mansoni [3]
  Activity: inactive

## CC(=O)N1c2ccc(-c3ccc(C(=O)O)cc3)cc2[C@H](Nc2ccc3sccc3c2)C[C@@H]1C
[6]
  pKd: 6.3
Schistosoma mansoni [3]
  Activity: inactive

## CCOC(=O)c1ccc(-c2ccc3c(c2)[C@H](Nc2ccc4ncsc4c2)C[C@H](C)N3C(C)=O)cc1
[6]
  Kd: 1180 nM
Schistosoma mansoni [3]
  Activity: inactive

## CC(=O)N1c2ccc(-c3ccc(C(=O)O)cc3)cc2[C@H](Nc2ccc3ccsc3c2)C[C@@H]1C
[6]
  pKd: 6.2
Schistosoma mansoni [3]
  Activity: inactive

## CC(=O)Oc1cc(-c2c(C)noc2C)cc(C(O)c2ccccc2)c1 (centres undefined)
Schistosoma mansoni [9]
  inhibition: inactive
Schistosoma mansoni [1]
  Activity: inactive
Schistosoma mansoni [3]
  Activity: inactive
[10]
  Drug metabolism: Metabolite_Detected
Schistosoma mansoni [11]
  Activity: Active
Schistosoma mansoni [12]
  Activity: Active

## CC[C@@H]1C(=O)N(C)c2cnc(Nc3ccc(C(=O)NC4CCN(C)CC4)cc3OC)nc2N1C1CCCC1
Schistosoma mansoni [4]
  Activity: Active
Schistosoma mansoni [5]
  Activity: Active

## O=C(C1CCCCC1)N1CC(=O)N2CCc3ccccc3C2C1 (centres undefined)
Schistosoma mansoni [3]
  Activity: inactive

## CC(=O)N1c2ccc(-c3ccc(C(=O)O)cc3)cc2[C@@H](Nc2ccc3ccsc3c2)C[C@H]1C
Schistosoma mansoni [1]
  Activity: inactive
Schistosoma mansoni [3]
  Activity: inactive
Schistosoma mansoni [11]
  Activity: inactive
Schistosoma mansoni [12]
  Activity: inactive

## CC(=O)N1c2ccc(-c3ccc(C(=O)O)cc3)cc2[C@H](Nc2ccc3ncccc3c2)C[C@@H]1C
[6]
  pKd: 6.4
Schistosoma mansoni [7]
  EC50: 1110 nM
Schistosoma mansoni [3]
  Activity: inactive
Schistosoma mansoni [8]
  EC50: 3.3 µM

## CCOC(=O)c1ccc(-c2ccc3c(c2)[C@H](Nc2ccc4[nH]ccc4c2)C[C@H](C)N3C(C)=O)cc1
[6]
  Kd: 651 nM
Schistosoma mansoni [3]
  Activity: inactive

## COc1cc2c3c(cnc2cc1-c1c(C)noc1C)NC(=O)C3[C@H](C)c1ccccn1 (some centres undefined)
[6]
  pKd: 5.2

## CCOC(=O)c1ccc(-c2ccc3c(c2)[C@H](Nc2ccc4ncccc4c2)C[C@H](C)N3C(C)=O)cc1
[13]
  Drug metabolism: Metabolite_Detected
[14]
  Drug uptake: Active
[6]
  Kd: 364 nM
Schistosoma mansoni [15]
  inhibition: Dose-Dependent Effect
[16]
  Drug metabolism: Metabolite_Detected
Schistosoma mansoni [3]
  Activity: inactive

## CC(=O)N1c2ccc(-c3ccc(C(=O)O)cc3)cc2[C@H](Nc2ccc(Cl)cc2)C[C@@H]1C
[6]
  pKd: 5.7
Schistosoma mansoni [3]
  Activity: inactive
Schistosoma mansoni [4]
  Activity: Active
Schistosoma mansoni [5]
  Activity: Active

## CCOC(=O)c1ccc(-c2ccc3c(c2)[C@H](Nc2ccc4ccoc4c2)C[C@H](C)N3C(C)=O)cc1
[6]
  Kd: 1180 nM
Schistosoma mansoni [3]
  Activity: inactive

## CC(=O)N1c2ccc(-c3ccc(C(=O)O)cc3)cc2[C@H](Nc2ccc3ncsc3c2)C[C@@H]1C
[6]
  pKd: 5.9
Schistosoma mansoni [7]
  EC50: 2140 nM
Schistosoma mansoni [3]
  Activity: inactive
Schistosoma mansoni [8]
  EC50: 2.85 µM

## Cc1sc2c(c1C)C(c1ccc(Cl)cc1)=N[C@@H](CC(=O)OC(C)(C)C)c1nnc(C)n1-2
Schistosoma mansoni [9]
  inhibition: Active
Schistosoma mansoni [1]
  Activity: inactive
Schistosoma mansoni [2]
  Activity: Active
[17]
  Kd: 445 nM
  pKd: 6.4
Schistosoma mansoni [3]
  Activity: inactive
Schistosoma mansoni [4]
  Activity: inactive
Schistosoma mansoni [5]
  Activity: Active

## CCOC(=O)c1ccc(-c2ccc3c(c2)[C@@H](Nc2ccc4ccsc4c2)C[C@@H](C)N3C(C)=O)cc1
Schistosoma mansoni [9]
  inhibition: Active
Schistosoma mansoni [3]
  Activity: inactive
Schistosoma mansoni [11]
  Activity: inactive
Schistosoma mansoni [12]
  Activity: inactive
Schistosoma mansoni [18]
  Activity: inactive

## Cc1noc(C)c1-c1cc(O)cc(C(O)c2cccnc2)c1 (centres undefined)
Schistosoma mansoni [1]
  Activity: inactive
Schistosoma mansoni [3]
  Activity: inactive

## Cc1noc(C)c1-c1cc(O)cc(C(O)c2ccc(F)cc2)c1 (centres undefined)
Schistosoma mansoni [9]
  inhibition: inactive
Schistosoma mansoni [1]
  Activity: inactive
Schistosoma mansoni [3]
  Activity: inactive

## CCOC(=O)c1ccc(-c2ccc3c(c2)[C@H](Nc2ccc4ccsc4c2)C[C@H](C)N3C(C)=O)cc1
Schistosoma mansoni [15]
  inhibition: Dose-Dependent Effect
Schistosoma mansoni [19]
  Activity: Active
Schistosoma mansoni [3]
  Activity: inactive
Schistosoma mansoni [20]
  Activity: Active
Schistosoma mansoni [18]
  Activity: Active
